The source of these data is ChEMBL document CHEMBL1133419, “Design, synthesis and biological evaluation of 3-amino-3-phenylpropionamide derivatives as novel mu opioid receptor ligands” (Bioorg Med Chem Lett, 2000).

The target in experiment [1] is Kappa-type opioid receptor (Homo sapiens, UniProt P41145). Put plainly: biochemical. The experiment is classed as cell-based, HEK293.
The target of experiment [2] is Mu-type opioid receptor (Rattus norvegicus, UniProt P33535). Put plainly: Inhibition of [3H]DAMGO binding to rat Opioid receptor mu 1. In a few lines:
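Rat brain crude membranes (homogenized in 50 mM Tris HCl pH 7.4, kept on ice) incubated with 1.5 nM [3H]DAMGO for 90 min at 22 °C. Nonspecific binding defined with naltrexone. Terminated by rapid filtration, bound radioactivity counted by scintillation. Mean of at least three independent assays.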

Experiment [3] deals with Delta-type opioid receptor (Homo sapiens, UniProt P41143). Put plainly: Inhibition of [3H]naltrindole binding to human Opioid receptor delta 1 in CHO cells. In kind it is cell-based. In a few lines:
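Membranes from CHO cells expressing human delta opioid receptor (homogenized in 50 mM Tris HCl pH 7.4, 1 mM EGTA; stored frozen at 0.8 mg/mL) incubated with 0.5 nM [3H]naltrindole, 90 min at 37 °C. Nonspecific binding defined with unlabelled naltrindole. Filtration, scintillation counting; mean of at least three independent assays.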

Sequence of Mu-type opioid receptor (P33535 whole entry): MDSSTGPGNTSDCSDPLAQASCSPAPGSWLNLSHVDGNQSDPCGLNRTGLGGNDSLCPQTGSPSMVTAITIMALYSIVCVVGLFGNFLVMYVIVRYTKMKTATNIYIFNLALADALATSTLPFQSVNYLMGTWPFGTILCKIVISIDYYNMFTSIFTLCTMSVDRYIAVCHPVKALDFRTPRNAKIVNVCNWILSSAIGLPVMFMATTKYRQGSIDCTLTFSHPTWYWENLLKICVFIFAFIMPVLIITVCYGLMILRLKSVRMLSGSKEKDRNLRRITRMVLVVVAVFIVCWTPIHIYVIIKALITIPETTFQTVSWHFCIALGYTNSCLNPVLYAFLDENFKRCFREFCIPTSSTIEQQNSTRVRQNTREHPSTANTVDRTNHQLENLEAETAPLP
Sequence of Delta-type opioid receptor (P41143 whole entry): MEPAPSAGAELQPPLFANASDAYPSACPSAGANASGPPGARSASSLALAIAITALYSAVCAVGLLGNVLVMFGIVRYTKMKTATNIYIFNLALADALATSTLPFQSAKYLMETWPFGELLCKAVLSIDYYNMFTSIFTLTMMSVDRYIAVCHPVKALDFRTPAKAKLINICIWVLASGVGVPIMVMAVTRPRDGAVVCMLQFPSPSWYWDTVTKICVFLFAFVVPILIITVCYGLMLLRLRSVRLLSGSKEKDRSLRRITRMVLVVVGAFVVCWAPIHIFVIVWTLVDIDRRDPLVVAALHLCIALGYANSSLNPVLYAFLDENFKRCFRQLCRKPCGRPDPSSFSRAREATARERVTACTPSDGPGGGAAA
Sequence of Kappa-type opioid receptor (P41145 whole entry): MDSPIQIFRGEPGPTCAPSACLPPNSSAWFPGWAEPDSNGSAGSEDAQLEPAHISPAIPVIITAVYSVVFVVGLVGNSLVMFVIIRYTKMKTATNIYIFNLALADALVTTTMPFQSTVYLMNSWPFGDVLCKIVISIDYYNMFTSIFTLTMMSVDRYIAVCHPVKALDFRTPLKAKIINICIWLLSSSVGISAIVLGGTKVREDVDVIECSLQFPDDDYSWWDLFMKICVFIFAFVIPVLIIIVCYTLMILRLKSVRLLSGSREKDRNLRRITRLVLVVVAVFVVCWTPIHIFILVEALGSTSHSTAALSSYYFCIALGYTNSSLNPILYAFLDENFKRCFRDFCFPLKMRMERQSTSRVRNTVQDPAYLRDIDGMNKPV

The term Ki denotes a measure of affinity in units of concentration, obtained from inhibition or displacement. A lower Ki goes with tighter binding. With `CNC(c1cccc(O)c1)C(C)(C)C(=O)NCc1ccccc1` (stereo not drawn), the figures for the Ki in experiment [1], in experiment [2] and in experiment [3] were 5 nM, 8.7 nM and over 10000 nM, respectively.
Regarding `CNC(c1ccccc1)C(C)(C)C(=O)NCCc1ccccc1` (stereo not drawn), the Ki is 49 nM in experiment [1], 13 nM in experiment [2] and over 10000 nM in experiment [3].
Regarding `CNC(c1ccccc1)C(C)(C)C(=O)NCC1CCCCC1` (stereo not drawn), the results for the Ki in experiment [1], in experiment [2] and in experiment [3] were 1.2 nM, 85 nM and over 10000 nM, respectively.
For `CNC(c1ccccc1)C(C)(C)C(=O)NCc1ccccc1` (stereo not drawn), the Ki in experiment [1] is 467 nM; in experiment [2] it was 95 nM; in experiment [3], over 10000 nM.
Regarding `CNC(c1cccc(O)c1)C(C)(C)C(=O)NCCc1ccccc1` (stereo not drawn), the Ki is 6.3 nM in experiment [1], 1.4 nM in experiment [2] and 176 nM in experiment [3].
For `CCCCN(C)C(c1cccc(O)c1)C(C)(C)C(=O)NCCc1ccccc1` (stereo not drawn), the Ki is 75 nM in experiment [1], 26 nM in experiment [2] and over 10000 nM in experiment [3].
`CNC(c1cccc(O)c1)C(C)(C)C(=O)NCc1cccc2ccccc12` (stereo not drawn): the Ki in experiment [1] turned out to be 1.3 nM; in experiment [2], 1.4 nM; in experiment [3] it was 163 nM.
As for `CNC(c1cccc(O)c1)C(C)(C)C(=O)NCC1CC1` (stereo not drawn), the Ki was determined as 75 nM in experiment [1], 364 nM in experiment [2] and 781 nM in experiment [3].
For `CNC(c1cccc(O)c1)C(C)(C)C(=O)NCC1CCCCC1` (stereo not drawn), the Ki is 5.7 nM in experiment [1], 4.4 nM in experiment [2] and 881 nM in experiment [3].
Regarding `CNC(c1cccc(O)c1)C(C)(C)C(=O)NCCCc1ccccc1` (stereo not drawn), the values for the Ki in experiment [1], in experiment [2] and in experiment [3] were 3.6 nM, 12 nM and over 10000 nM, respectively.
The matching figures for `CN(CC1CC1)C(c1cccc(O)c1)C(C)(C)C(=O)NCCc1ccccc1` (stereo not drawn): 2.9 nM, 28 nM and 710 nM.
